Here are results for 19 compounds from ChEMBL document CHEMBL1140741, “Discovery of 4-aryl-4H-chromenes as a new series of apoptosis inducers using a cell- and caspase-based high throughput screening assay. 4. Structure-activity relationships of N-alkyl substituted pyrrole fused at the 7,8-positions” (J Med Chem, 2008).

Calls of active or inactive are those of the source. The calls are words filed in the database; no cut-off is given here.

Experiment [1] deals with SNU-398. Briefly: Induction of apoptosis in human SNU398 cells assessed as caspase activation after 24 hrs by HTS assay. It is filed as functional, cell-based. The note with it: SNU-398, 24 h. Put shortly:
(§1)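 Proprietary cell- and caspase-based HTS assay in ATCC-sourced cells; EC50 values given as mean ± SEM of three or more experiments.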

Experiment [2] has as its system HCT-116. The experiment can be described thus: Induction of apoptosis in human HCT116 cells assessed as caspase activation after 24 hrs by HTS assay. It is filed as functional, cell-based. The note with it: HCT-116, 24 h. Put shortly:
as §1

The test system of experiment [3] is T47D. The experiment can be described thus: Induction of apoptosis in human T47D cells assessed as caspase activation after 24 hrs by HTS assay. It is filed as functional, cell-based. Put shortly:
as §1

Experiment [4] in a line: Inhibition of tubulin polymerization.
The subject of the next experiment is MCF7. Briefly: Cell cycle arrest in human MCF7 cells by accumulation at G2/M phase. It is filed as functional, cell-based.
Experiment [5] concerns T47D. The experiment can be described thus: Growth inhibition of human T47D cells after 48 hrs. It counts as functional. Put shortly: (§2)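 Cells (ATCC-sourced) exposed to compound for 48 h at 37 °C; CellTiter-Glo reagent added, mixed by agitation, incubated 10–15 min at room temperature, luminescence read. GI50 taken as concentration giving 50% inhibition of cell growth.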

In experiment [6] the test system is SNU-398. The experiment can be described thus: Growth inhibition of human SNU398 cells after 48 hrs. The note with it: SNU-398, 48 h. It counts as functional. An outline of the steps:
as §2

For experiment [7], the system named is HCT-116. Briefly: Growth inhibition of human HCT116 cells after 48 hrs. It is filed as functional. The following applies: HCT-116, 48 h. Put shortly: as §2

For the compound `COc1cc(OC)cc(C2C(C#N)=C(N)Oc3c2ccc2c3ccn2C)c1` (stereo not given), the figures for the half-maximal effective concentration (EC50) in the experiment with SNU-398 [1], in the experiment on HCT-116 [2] and with T47D [3] were 3 nM, 6 nM and 5 nM, respectively.
On the same counts, the results for `CCn1ccc2c3c(ccc21)C(c1cc(Br)c(OC)c(OC)c1)C(C#N)=C(N)O3` (stereo not given) are 25 nM, 44 nM and 39 nM.
In turn, `COc1cc(C2C(C#N)=C(N)Oc3c2ccc2c3ccn2C)cc(Br)c1OC` (stereo not given) yielded an IC50 in experiment [4] of 900 nM. In the experiment on MCF7, the result was Active. The concentration for 50% growth inhibition (GI50) was 0.3 nM in the experiment on T47D [5], 0.2 nM in the experiment with SNU-398 [6] and 1.4 nM in the experiment with HCT-116 [7]. Moreover, the half-maximal effective concentration (EC50) in the experiment with SNU-398 [1] stood at 2 nM; with HCT-116 [2] it was 3 nM; with T47D [3] it was 2 nM.
For the compound `COc1cncc(C2C(C#N)=C(N)Oc3c2ccc2c3ccn2C)c1` (stereo not given), the EC50 in the experiment with SNU-398 [1], with HCT-116 [2] and with T47D [3] was 3 nM throughout.
`COc1cc(C2C(C#N)=C(N)Oc3c2ccc2ccn(C)c32)cc(Br)c1OC` (stereo not given): the values for the EC50 in the experiment on SNU-398 [1], with HCT-116 [2] and with T47D [3] were 130 nM, 170 nM and 150 nM, respectively.
Consider `COc1cccc(C2C(C#N)=C(N)Oc3c2ccc2c3ccn2C)c1` (stereo not given), for which the EC50 in the experiment on SNU-398 [1] came out at 5 nM; in the experiment on HCT-116 [2] it was 7 nM; with T47D [3], 6 nM.
For `CC[C@]1(O)C[C@H]2CN(CCc3c([nH]c4ccccc34)[C@@](C(=O)OC)(c3cc4c(cc3OC)N(C=O)[C@H]3[C@@](O)(C(=O)OC)[C@H](OC(C)=O)[C@]5(CC)C=CCN6CC[C@]43[C@@H]65)C2)C1` [VINCRISTINE], the 50% effective concentration (EC50) in the experiment with SNU-398 [1] is 12 nM; in the experiment on HCT-116 [2] it was 58 nM; in the experiment on T47D [3] it was 43 nM.
On to `COc1cc(C2C(C#N)=C(N)Oc3c2ccc2c3ncn2C)cc(Br)c1OC` (stereo not given), for which the concentration for a half-maximal effect (EC50) turned out to be 3 nM in the experiment on SNU-398 [1], 5 nM in the experiment with HCT-116 [2] and 4 nM in the experiment on T47D [3].
As to `COc1cc(C2C(C#N)=C(N)Oc3c2ccc2c3ccn2C)cc(OC)c1OC` (stereo not given), the EC50 with SNU-398 [1] amounted to 3 nM; with HCT-116 [2], 6 nM; with T47D [3] it was 4 nM.
Take `CC(=O)O[C@H]1C(=O)[C@@]2(C)[C@H]([C@H](OC(=O)c3ccccc3)[C@]3(O)C[C@H](OC(=O)[C@H](O)[C@@H](NC(=O)c4ccccc4)c4ccccc4)C(C)=C1C3(C)C)[C@]1(OC(C)=O)CO[C@@H]1C[C@@H]2O` [PACLITAXEL]: the EC50 in the experiment on SNU-398 [1] was found to be 11 nM; in the experiment with HCT-116 [2] it was 24 nM; in the experiment on T47D [3], 36 nM.
In the case of `COc1cc(C2C(C#N)=C(N)Oc3c2ccc2[nH]ccc32)cc(Br)c1OC` (stereo not given), the results for the 50% growth inhibitory concentration (GI50) in the experiment on T47D [5], in the experiment with SNU-398 [6] and with HCT-116 [7] were 8 nM, 14 nM and 20 nM, respectively. In addition, the half-maximal effective concentration (EC50) is 15 nM with SNU-398 [1], 14 nM in the experiment with HCT-116 [2] and 5 nM in the experiment on T47D [3].
Take `COc1cc2c(c(OC)c1OC)-c1ccc(OC)c(=O)cc1[C@@H](NC(C)=O)CC2` [COLCHICINE]: the GI50 in the experiment with T47D [5] is 7 nM. Also, the 50% effective concentration (EC50) with SNU-398 [1] turned out to be 4 nM; in the experiment with HCT-116 [2], 15 nM.
On to `Cc1cncc(C2C(C#N)=C(N)Oc3c2ccc2c3ccn2C)c1` (stereo not given), for which the figures for the GI50 in the experiment on T47D [5], in the experiment on SNU-398 [6] and in the experiment with HCT-116 [7] were 8 nM, 2 nM and 3 nM, respectively. For the same compound, the EC50 with SNU-398 [1] came out at 2 nM; in the experiment with HCT-116 [2], 3 nM; with T47D [3] it was 3 nM.
For the compound `COc1cc(C2C(C#N)=C(N)Oc3c2ccc2c3CCN2C)cc(Br)c1OC` (stereo not given), the GI50 with T47D [5] was found to be 7 nM; in the experiment on SNU-398 [6], 1 nM; in the experiment on HCT-116 [7] it was 4 nM. For the same compound, the EC50 in the experiment on SNU-398 [1] was determined as 1 nM; in the experiment with HCT-116 [2], 4 nM; in the experiment with T47D [3], 2 nM.
`COc1cc(C2C(C#N)=C(N)Oc3c2ccc2cc[nH]c32)cc(Br)c1OC` (stereo not given): the EC50 in the experiment with SNU-398 [1] was found to be 86 nM; in the experiment with HCT-116 [2] it was 69 nM; in the experiment with T47D [3], 16 nM.
`CC[C@]1(O)C[C@@H]2CN(CCc3c([nH]c4ccccc34)[C@@](C(=O)OC)(c3cc4c(cc3OC)N(C)[C@H]3[C@@](O)(C(=O)OC)[C@H](OC(C)=O)[C@]5(CC)C=CCN6CC[C@]43[C@@H]65)C2)C1` [VINBLASTINE]: the GI50 with T47D [5] worked out at 7 nM. Moreover, the figures for the EC50 in the experiment with SNU-398 [1], in the experiment on HCT-116 [2] and in the experiment on T47D [3] were 38 nM, 44 nM and 43 nM, respectively.
With `COc1cc(C2C(C#N)=C(N)Oc3c2ccc2[nH]c(C)cc32)cc(Br)c1OC` (stereo not given), the concentration giving a half-maximal response (EC50) with SNU-398 [1] was determined as 27 nM; in the experiment on HCT-116 [2], 54 nM; in the experiment on T47D [3], 30 nM.
`COc1cc(C2C(C#N)=C(N)Oc3c2ccc2c3ccn2CO)cc(Br)c1OC` (stereo not given): the GI50 in the experiment on T47D [5] turned out to be 2 nM; in the experiment on SNU-398 [6] it was 1 nM; in the experiment on HCT-116 [7] it was 4 nM. Also, the values for the 50% effective concentration (EC50) in the experiment on SNU-398 [1], in the experiment with HCT-116 [2] and in the experiment with T47D [3] were 2 nM, 3 nM and 3 nM, respectively.
Consider `COc1cc(C2C(C#N)=C(N)Oc3c2ccc2c3ccn2C)cc2c1OCO2` (stereo not given), for which the 50% effective concentration (EC50) in the experiment with SNU-398 [1] turned out to be 12 nM; in the experiment with HCT-116 [2], 15 nM; with T47D [3], 17 nM.

A word on the EC50: it is the concentration at which the effect is half-maximal. A word on the IC50: it is the midpoint of a concentration-inhibition curve. The GI50 is the concentration giving 50% growth inhibition. Higher therefore signals less potent growth inhibition.
